Drawing on ChEMBL document CHEMBL4049407, “Positional Scanning Identifies the Molecular Determinants of a High Affinity Multi-Leucine Inhibitor for Furin and PACE4” (J Med Chem, 2017), this text covers Ki, Ratio Ki and Activity for 14 compounds.

The structures appear in SMILES notation. Calls of active or inactive are those of the source. How the calls were made is not given here. Peptide text beside a SMILES is read from it. * marks the point of attachment. NH(4-amidinobenzyl) = N=C(N)c1ccc(CN*)cc1

Test [1] concerns the target T1, Proprotein convertase subtilisin/kexin type 6 (Homo sapiens, UniProt P29122).
T1 sequence (P29122 whole entry): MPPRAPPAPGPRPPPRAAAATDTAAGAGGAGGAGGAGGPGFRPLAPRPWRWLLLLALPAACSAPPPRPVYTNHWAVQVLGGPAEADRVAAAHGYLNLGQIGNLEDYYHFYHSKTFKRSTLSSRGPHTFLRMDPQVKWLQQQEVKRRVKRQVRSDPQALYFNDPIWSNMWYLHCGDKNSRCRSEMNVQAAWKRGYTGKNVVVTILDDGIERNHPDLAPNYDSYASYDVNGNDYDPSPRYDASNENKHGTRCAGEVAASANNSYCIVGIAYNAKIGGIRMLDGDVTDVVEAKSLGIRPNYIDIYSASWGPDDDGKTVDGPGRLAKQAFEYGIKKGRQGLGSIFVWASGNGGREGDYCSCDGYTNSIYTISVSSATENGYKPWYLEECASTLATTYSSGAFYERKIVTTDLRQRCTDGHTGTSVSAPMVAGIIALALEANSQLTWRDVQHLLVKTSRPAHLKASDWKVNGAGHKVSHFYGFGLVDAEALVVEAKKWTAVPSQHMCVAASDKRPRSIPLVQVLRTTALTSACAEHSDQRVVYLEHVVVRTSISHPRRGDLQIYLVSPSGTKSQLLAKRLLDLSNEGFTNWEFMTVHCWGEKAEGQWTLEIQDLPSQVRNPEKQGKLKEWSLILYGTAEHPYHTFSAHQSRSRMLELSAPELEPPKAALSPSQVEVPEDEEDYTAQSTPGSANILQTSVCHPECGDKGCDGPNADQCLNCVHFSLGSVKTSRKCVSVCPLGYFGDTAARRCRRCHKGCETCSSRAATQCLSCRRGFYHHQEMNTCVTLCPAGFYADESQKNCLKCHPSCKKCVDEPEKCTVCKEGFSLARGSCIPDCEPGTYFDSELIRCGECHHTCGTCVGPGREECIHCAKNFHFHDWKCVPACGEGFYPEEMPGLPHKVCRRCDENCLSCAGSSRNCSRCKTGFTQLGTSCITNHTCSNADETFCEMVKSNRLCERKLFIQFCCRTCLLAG
In words: Inhibition of recombinant human PACE4 expressed in drosophila S2 cells using pyrGlu-Arg-Thr-Lys-Arg-7-amido-4-methylcoumarin as substrate after 60 mins by spectrofluorometry method. In kind it is cell-based. The method, boiled down:
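Human recombinant purified PACE4 at 2 units/100 µL (20.18 nM), in 20 mM BisTris pH 6.5, 1 mM CaCl2, 1.8 mg/mL BSA. Substrate 100 µM, KM 4.035 µM. Inhibitor 1 nM to 10 µM; 60 min at 37°C. Fluorescence ex 370 / em 460 nm. Ki by Morrison tight-binding equation; three independent experiments, mean ± SD.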

In another test the target is Furin (Homo sapiens, UniProt P09958). Kind of test: Inhibition of recombinant human furin expressed in drosophila S2 cells using pyrGlu-Arg-Thr-Lys-Arg-7-amido-4-methylcoumarin as substrate after 60 mins by spectrofluorometry method. Type of test: cell-based. In short, it runs like this: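 Human recombinant purified furin at 2 units/100 µL (0.54 nM), in 100 mM HEPES pH 7.5, 1 mM CaCl2, 1 mM β-mercaptoethanol, 1.8 mg/mL BSA. His-containing peptides run instead in 20 mM BisTris pH 6.5 with the same additives. Substrate 100 µM, KM 5.04 µM. Inhibitor 1 nM to 10 µM; 60 min at 37°C. Fluorescence ex 370 / em 460 nm. Ki by Morrison equation; triplicate experiments, mean ± SD.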
Sequence of Furin (P09958 whole entry): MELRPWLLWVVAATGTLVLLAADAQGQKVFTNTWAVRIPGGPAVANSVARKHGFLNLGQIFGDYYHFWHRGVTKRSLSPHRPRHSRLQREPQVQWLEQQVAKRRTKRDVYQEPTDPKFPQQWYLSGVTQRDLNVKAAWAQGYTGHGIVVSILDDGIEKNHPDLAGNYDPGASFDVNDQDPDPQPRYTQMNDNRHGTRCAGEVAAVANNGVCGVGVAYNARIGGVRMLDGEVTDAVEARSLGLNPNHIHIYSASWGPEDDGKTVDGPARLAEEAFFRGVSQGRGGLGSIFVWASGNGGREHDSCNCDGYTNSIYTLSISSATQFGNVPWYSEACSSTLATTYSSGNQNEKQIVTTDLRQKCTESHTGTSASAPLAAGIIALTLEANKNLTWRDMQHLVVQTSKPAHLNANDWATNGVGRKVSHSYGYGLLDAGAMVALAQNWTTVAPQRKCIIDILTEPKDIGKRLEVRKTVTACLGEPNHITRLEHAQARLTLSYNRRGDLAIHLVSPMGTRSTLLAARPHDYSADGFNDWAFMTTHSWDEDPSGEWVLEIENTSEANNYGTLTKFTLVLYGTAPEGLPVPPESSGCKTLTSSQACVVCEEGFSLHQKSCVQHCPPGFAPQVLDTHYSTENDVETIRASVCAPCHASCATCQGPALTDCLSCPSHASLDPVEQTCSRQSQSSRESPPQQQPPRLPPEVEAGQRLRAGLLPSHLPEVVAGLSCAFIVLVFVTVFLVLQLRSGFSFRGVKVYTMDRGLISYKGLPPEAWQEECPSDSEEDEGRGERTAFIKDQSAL

The species named for a further test is Homo sapiens. Kind of test: Selectivity index, ratio of Ki for recombinant human furin expressed in drosophila S2 cells to Ki for recombinant human PACE4 expressed in drosophila S2 cells. Type of test: cell-based. The method, boiled down: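 Ratio Ki(furin)/Ki(PACE4). […] PACE4 buffer was BisTris pH 6.5; furin buffer was HEPES pH 7.5, or BisTris pH 6.5 for His peptides. Ki fitted by Morrison equation from three independent experiments.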

The test system of the next test is DU-145. In words: Antiproliferative activity against human DU145 cells assessed as reduction in metabolic activity at 25 to 100 uM after 72 hrs by MTT assay. In kind it is functional, cell-based. In short, it runs like this:
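First-pass MTT screen of each library peptide on DU145 cells (RPMI 1640, 5% FBS, 1500 cells/well, poly-L-lysine plates). Peptides added 24 h after seeding at 25, 50 and 100 µM in fresh serum medium for 72 h. MTT 1 mg/mL for 4 h; 2-propanol HCl solubilisation. Activity normalised to water vehicle. Mean ± SEM of at least two independent experiments.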
Background: Tetrazolium dyes change colour on reduction, which living cells bring about.

As usually defined, the Ki is the equilibrium dissociation constant of an inhibitor or competing ligand from its target.

Take `CC(=O)N[C@@H](CC(C)C)C(=O)N[C@@H](CCC(=O)O)C(=O)N[C@@H](CC(C)C)C(=O)N[C@@H](CC(C)C)C(=O)N[C@@H](CCCNC(=N)N)C(=O)N[C@H](C(=O)N[C@@H](CCCCN)C(=O)NCc1ccc(C(=N)N)cc1)C(C)C` (Ac-LELLRVK-{NH(4-amidinobenzyl)}): the inhibitory constant (Ki) in test [1] turned out to be 51 nM; on Furin it was 23 nM. In the test filed under Homo sapiens, the Ratio Ki stood at 0.5. Besides, the outcome in the test with DU-145 was inactive.

As for `CC(=O)N[C@@H](CC(C)C)C(=O)N[C@H](C(=O)N[C@@H](CC(C)C)C(=O)N[C@@H](CC(C)C)C(=O)N[C@@H](CCCNC(=N)N)C(=O)N[C@H](C(=O)N[C@@H](CCCCN)C(=O)NCc1ccc(C(=N)N)cc1)C(C)C)[C@@H](C)O` (Ac-LTLLRVK-{NH(4-amidinobenzyl)}), the Ki in test [1] was found to be 1 nM; on Furin it was 1.7 nM. The Ratio Ki in the test filed under Homo sapiens came to 1.7. Besides, in the test with DU-145, the result was inactive.

Take `CC(=O)N[C@@H](CC(C)C)C(=O)N[C@@H](CC(C)C)C(=O)N[C@@H](CCCCN)C(=O)N[C@@H](CC(C)C)C(=O)N[C@@H](CCCNC(=N)N)C(=O)N[C@H](C(=O)N[C@@H](CCCCN)C(=O)NCc1ccc(C(=N)N)cc1)C(C)C` (Ac-LLKLRVK-{NH(4-amidinobenzyl)}): the Ki in test [1] was found to be 2.2 nM; at Furin it was 4 nM. In the test filed under Homo sapiens, the Ratio Ki was determined as 1.8. The result in the test with DU-145 was inactive.

Regarding `CC(=O)N[C@@H](CC(C)C)C(=O)N[C@@H](CC(C)C)C(=O)N[C@@H](CC(C)C)C(=O)N[C@@H](CCCNC(=N)N)C(=O)N[C@@H](CCCNC(=N)N)C(=O)N[C@H](C(=O)N[C@@H](CCCCN)C(=O)NCc1ccc(C(=N)N)cc1)C(C)C` (Ac-LLLRRVK-{NH(4-amidinobenzyl)}), the inhibition constant Ki in test [1] was 0.2 nM; on Furin, 0.7 nM. For the same compound, in the test listed under Homo sapiens, the Ratio Ki was 3.5. For the same compound, in the test on DU-145, the outcome was inactive.

Regarding `CC(=O)N[C@@H](CC(N)=O)C(=O)N[C@@H](CC(C)C)C(=O)N[C@@H](CC(C)C)C(=O)N[C@@H](CC(C)C)C(=O)N[C@@H](CCCNC(=N)N)C(=O)N[C@H](C(=O)N[C@@H](CCCCN)C(=O)NCc1ccc(C(=N)N)cc1)C(C)C` (Ac-NLLLRVK-{NH(4-amidinobenzyl)}), the inhibitory constant (Ki) in test [1] was 6 nM; on Furin it was 3.1 nM. Also, the Ratio Ki in the test filed under Homo sapiens worked out at 0.5. Also, the outcome in the test on DU-145 was inactive.

For `CSCC[C@H](NC(=O)[C@H](CC(C)C)NC(=O)[C@H](CC(C)C)NC(C)=O)C(=O)N[C@@H](CC(C)C)C(=O)N[C@@H](CCCNC(=N)N)C(=O)N[C@H](C(=O)N[C@@H](CCCCN)C(=O)NCc1ccc(C(=N)N)cc1)C(C)C` (Ac-LLMLRVK-{NH(4-amidinobenzyl)}), the inhibitory constant (Ki) in test [1] is 28 nM; at Furin, 18 nM. In addition, in the test listed under Homo sapiens, the Ratio Ki was 0.6. In addition, the result in the test on DU-145 was inactive.

Take `CC(=O)N[C@@H](CC(C)C)C(=O)N[C@@H](CC(C)C)C(=O)N[C@@H](CC(C)C)C(=O)N[C@@H](CO)C(=O)N[C@@H](CCCNC(=N)N)C(=O)N[C@H](C(=O)N[C@@H](CCCCN)C(=O)NCc1ccc(C(=N)N)cc1)C(C)C` (Ac-LLLSRVK-{NH(4-amidinobenzyl)}): the Ki was determined as 2 nM in test [1] and 4 nM on Furin. Also, in the test listed under Homo sapiens, the Ratio Ki is 2. Besides, the outcome with DU-145 was inactive.

In the case of `CC(=O)N[C@@H](CC(C)C)C(=O)N[C@@H](CC(C)C)C(=O)NCC(=O)N[C@@H](CC(C)C)C(=O)N[C@@H](CCCNC(=N)N)C(=O)N[C@H](C(=O)N[C@@H](CCCCN)C(=O)NCc1ccc(C(=N)N)cc1)C(C)C` (Ac-LLGLRVK-{NH(4-amidinobenzyl)}), the Ki in test [1] was 21 nM; on Furin, 16.7 nM. In the test listed under Homo sapiens, the Ratio Ki is 0.8. Also, the outcome in the test on DU-145 was inactive.

As to `CC(=O)N[C@@H](CC(C)C)C(=O)N[C@@H](CC(C)C)C(=O)N[C@@H](CO)C(=O)N[C@@H](CC(C)C)C(=O)N[C@@H](CCCNC(=N)N)C(=O)N[C@H](C(=O)N[C@@H](CCCCN)C(=O)NCc1ccc(C(=N)N)cc1)C(C)C` (Ac-LLSLRVK-{NH(4-amidinobenzyl)}), the inhibitory constant (Ki) in test [1] turned out to be 36 nM; on Furin, 15 nM. Besides, in the test listed under Homo sapiens, the Ratio Ki was determined as 0.4. The outcome in the test on DU-145 was inactive.

As to `CC(=O)N[C@@H](C)C(=O)N[C@@H](CC(C)C)C(=O)N[C@@H](CC(C)C)C(=O)N[C@@H](CC(C)C)C(=O)N[C@@H](CCCNC(=N)N)C(=O)N[C@H](C(=O)N[C@@H](CCCCN)C(=O)NCc1ccc(C(=N)N)cc1)C(C)C` (Ac-ALLLRVK-{NH(4-amidinobenzyl)}), the inhibition constant (Ki) in test [1] stood at 1.5 nM; on Furin, 3 nM. Moreover, the Ratio Ki in the test listed under Homo sapiens came to 2. For the same compound, the outcome with DU-145 was inactive.

In the case of `CC(=O)N[C@@H](CC(C)C)C(=O)N[C@@H](CC(C)C)C(=O)N[C@@H](CC(C)C)C(=O)N[C@@H](CCCCN)C(=O)N[C@@H](CCCNC(=N)N)C(=O)N[C@H](C(=O)N[C@@H](CCCCN)C(=O)NCc1ccc(C(=N)N)cc1)C(C)C` (Ac-LLLKRVK-{NH(4-amidinobenzyl)}), the Ki in test [1] is 2 nM; at Furin, 0.9 nM. In addition, the Ratio Ki in the test listed under Homo sapiens was determined as 0.5. Also, the result in the test on DU-145 was inactive.

`CC(=O)N1CCC[C@H]1C(=O)N[C@@H](CC(C)C)C(=O)N[C@@H](CC(C)C)C(=O)N[C@@H](CC(C)C)C(=O)N[C@@H](CCCNC(=N)N)C(=O)N[C@H](C(=O)N[C@@H](CCCCN)C(=O)NCc1ccc(C(=N)N)cc1)C(C)C` (Ac-PLLLRVK-{NH(4-amidinobenzyl)}): the inhibitory constant (Ki) in test [1] was found to be 3 nM; on Furin, 1.1 nM. Further, the Ratio Ki in the test filed under Homo sapiens amounted to 0.4. Besides, in the test on DU-145, the outcome was inactive.

`CC(=O)N[C@@H](CC(C)C)C(=O)N[C@@H](CC(C)C)C(=O)N[C@@H](Cc1c[nH]c2ccccc12)C(=O)N[C@@H](CC(C)C)C(=O)N[C@@H](CCCNC(=N)N)C(=O)N[C@H](C(=O)N[C@@H](CCCCN)C(=O)NCc1ccc(C(=N)N)cc1)C(C)C` (Ac-LLWLRVK-{NH(4-amidinobenzyl)}): the Ki in test [1] was 44 nM; at Furin it was 36 nM. Besides, the Ratio Ki in the test listed under Homo sapiens amounted to 0.8. Further, the result with DU-145 was inactive.

As to `CC(=O)N[C@@H](CCCCN)C(=O)N[C@@H](CC(C)C)C(=O)N[C@@H](CC(C)C)C(=O)N[C@@H](CC(C)C)C(=O)N[C@@H](CCCNC(=N)N)C(=O)N[C@H](C(=O)N[C@@H](CCCCN)C(=O)NCc1ccc(C(=N)N)cc1)C(C)C` (Ac-KLLLRVK-{NH(4-amidinobenzyl)}), the inhibitory constant (Ki) in test [1] was found to be 0.3 nM; on Furin, 0.4 nM. In addition, the Ratio Ki in the test listed under Homo sapiens was 1.3. Besides, in the test with DU-145, the result was inactive.
